The source of these data is ChEMBL document CHEMBL1255277, “Acinetobacter radioresistens as a silent source of carbapenem resistance for Acinetobacter spp” (2008).

In brackets after ≈: the same amount, converted by molar mass. Activity calls are given as the source filed them. The calls are words filed in the database; no cut-off is given here.

One assay deals with Acinetobacter baumannii. Description: Activity of beta lactamase OXA23 in Acinetobacter baumannii Ab13 assessed as compound hydrolysis rate per mg of protein by spectrophotometry. The gist of the method:
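Crude culture extract (enzyme source) of the strain; hydrolysis followed by UV spectrophotometry with 100 μM benzylpenicillin or imipenem as substrate; rate expressed as U/mg of protein.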

For assay [1], the system named is Escherichia coli. Put plainly: Antimicrobial activity against Escherichia coli TOP10 harboring Beta-lactamase OXA-103 by Etest. Type of assay: functional. The essentials: (§1)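 MIC read by Etest on Mueller-Hinton agar at 37°C. Test strains were E. coli TOP10 and TOP10 recombinants carrying cloned OXA-23-like oxacillinase genes. Recombinant clones had been selected on kanamycin (30 μg/ml) plus amoxicillin (30 μg/ml), and cloned inserts were confirmed by double-strand sequencing.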

Assay [2] relates to Escherichia coli. Description: Antimicrobial activity against Escherichia coli TOP10 by Etest. Type of assay: functional. The gist of the method:
as §1

Assay [3] concerns Escherichia coli. Put plainly: Antimicrobial activity against Escherichia coli TOP10 harboring Beta-lactamase OXA-105 by Etest. Type of assay: functional. The essentials: as §1
Assay [4] relates to Escherichia coli. Description: Antimicrobial activity against Escherichia coli TOP10 harboring Beta-lactamase OXA-102 by Etest. The format is functional. The gist of the method:
as §1

The subject of assay [5] is Escherichia coli. Description: Antimicrobial activity against Escherichia coli TOP10 harboring Beta-lactamase OXA-23 by Etest. Type of assay: functional. The essentials: as §1
For assay [6], the system named is Acinetobacter radioresistens. Description: Antimicrobial activity against Acinetobacter radioresistens isolates by Etest. The format is functional. The essentials:
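MICs determined by Etest on Mueller-Hinton agar at 37°C; strains previously grown overnight at 37°C on Mueller-Hinton agar plates.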

On to `CC1(C)S[C@@H]2[C@H](NC(=O)Cc3ccccc3)C(=O)N2[C@H]1C(=O)O`, for which the Activity in the assay on Acinetobacter baumannii worked out at 5 U.

As for `C[C@@H](O)[C@H]1C(=O)N2C(C(=O)O)=C(S[C@@H]3CN[C@H](C(=O)Nc4cccc(C(=O)O)c4)C3)[C@H](C)[C@H]12` [ERTAPENEM], the MIC against Escherichia coli [1] is 0.125 µg/mL (≈ 0.263 µM); against Escherichia coli [2] it was 0.004 µg/mL (≈ 0.00841 µM); in the assay with Escherichia coli [3], 0.125 µg/mL (≈ 0.263 µM); against Escherichia coli [4] it was 0.125 µg/mL (≈ 0.263 µM); against Escherichia coli [5], 0.012 µg/mL (≈ 0.0252 µM). Moreover, the “growth inhibition (GI)” value in assay [6] was “Active”.

For `C[C@@H](O)[C@H]1C(=O)N2C(C(=O)O)=C(SCCNC=N)C[C@H]12` [IMIPENEM ANHYDROUS], the MIC against Escherichia coli [1] turned out to be 1 µg/mL (≈ 3.34 µM); against Escherichia coli [2] it was 0.125 µg/mL (≈ 0.418 µM); with Escherichia coli [3], 1 µg/mL (≈ 3.34 µM); with Escherichia coli [4] it was 1 µg/mL (≈ 3.34 µM); against Escherichia coli [5], 1 µg/mL (≈ 3.34 µM). Besides, in the assay with Acinetobacter baumannii, the Activity is 0.2 U. In addition, the “growth inhibition (GI)” value in assay [6] is “Active”.

Take `C[C@@H](O)[C@H]1C(=O)N2C(C(=O)O)=C(S[C@@H]3CN[C@H](C(=O)N(C)C)C3)[C@H](C)[C@H]12` [MEROPENEM]: the MIC in the assay on Escherichia coli [1] stood at 0.094 µg/mL (≈ 0.245 µM); against Escherichia coli [2] it was 0.047 µg/mL (≈ 0.123 µM); in the assay with Escherichia coli [3] it was 0.094 µg/mL (≈ 0.245 µM); with Escherichia coli [4], 0.094 µg/mL (≈ 0.245 µM); in the assay on Escherichia coli [5] it was 0.047 µg/mL (≈ 0.123 µM). Also, in assay [6], the “growth inhibition (GI)” value was “Active”.
